Test results reported in the EternaBench riboswitch data.

Tested on: MS2 coat protein
Assay: apparent Kd, MS2 coat protein; higher = weaker binding; RNA-MaP array
In short: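 Incubations were done at room temperature with fluorescently labeled MS2 coat protein at 1.5 nM to 3 μM and designed RNAs transcribed on an Illumina sequencing chip from sequenced DNA templates, with or without input ligand. Apparent Kd is the median of binding curves fitted for each cluster. Designs with fewer than 10 measured clusters were excluded.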

[1] = designed as: ON switch for flavin mononucleotide, no ligand
[2] = ligand present: flavin mononucleotide, designed as: ON switch for flavin mononucleotide
[3] = designed as: OFF switch for flavin mononucleotide, no ligand
[4] = ligand present: flavin mononucleotide, designed as: OFF switch for flavin mononucleotide
[5] = designed as: ON switch for tryptophan, no ligand
[6] = ligand present: tryptophan, designed as: ON switch for tryptophan

Sequence	apparent Kd [1] [nM]	apparent Kd [2] [nM]	apparent Kd [3] [nM]	apparent Kd [4] [nM]	also measured
ACAUGAGGAUCACCCAUGUCUACGAAGGUCGAAAUUAAUACCAGAAGGCGCGUCGACUAAGAGUGCGAGGAUAUGGUGUGUCGA	52	9.96	–	–	–
AUCUGGUUACAAGGAUAUCCAAUGUAAACAAUAGGAGAAGGAGUGAAAAGACCUAGGAAAACAUGAGGAUCACCCAUGUAAUUA	111	39.1	–	–	–
GGCGAUCAGUGAGGAUAUUCCGCGCAAAUACUAGAAGAAGGCACGUAUCAAGGGUUCAGAACAUGAGGAUCACCCAUGUCAAGC	14	10.1	–	–	–
CCGGAGACCGUGUCAGCGGAAGCAAGAACACGAGGACCGGUACGGCCGCCACUCGAAAGAAGACAUGAGGAUCACCCAUGUCCAU	–	–	–	–	apparent Kd (designed as: OFF switch for tryptophan, no ligand): 12 nM; apparent Kd (ligand present: tryptophan, designed as: OFF switch for tryptophan): 13.9 nM
CACAAACCAGAGAAGGCCCUAAGAGUAUAGAGAAUACGAAACAUGAGGAUCACCCAUGUCAUAUGGGAGGAUAUCAACAAGAUU	135	11.3	–	–	–
GAUCAACAUGAGGAUCACCCAUGUCAGGAUAUGCAGACAGUCUUUACGUCAGUCGUAAGCAGAAGGGACUACGG	–	–	52.5	69.6	–
AUUCGGUCAGGAUAUAGCGCACGCCGACGAACAUGUGGCGGCUAGAAGGGACAUGAGGAUCACCCAUGUCGGGC	–	–	8.41	10.7	–
AGAUCACAUGAGGAUCACCCAUGUCAGGAACUAAGGUACGCUAGAAGGCCGGAUAUGCGGGAAGCGGAGGAUAUAGCAAGCAUC	40.8	19.6	–	–	–
CCCAGAUGCUAGAAGGCCUACAUGAGGAUCACCCAUGUAUCCGCUAUCCACACACGCAGGCGGCAGGAGGAUAUAGACGAAGGA	8.84	6.63	–	–	–
UUCUGGCCGCAGAAGGAGGAUCUGGUUGAAAUCCUAGGAUAUGCAUCUAACCACUGGUCCACAUGAGGAUCACCCAUGUCAGAC	–	–	16.3	12.4	–
UACCUUAGCAACAUGAGGAUCACCCAUGUUUGGUGGCGAAUUAGAAGGGACAGCAUUUAUACAAGUCAGGAUAUAAUUUAGGGA	–	–	16.5	11.6	–
ACUUAGAGAUAGAAGGAUGGAGUCAGGGUCCACAUAGGAUAUAUCUUGCACGAAACAUGAGGAUCACCCAUGUUGGAAUCCUCU	–	–	30.4	27.8	–
GCACGAGUAAGACCUGACUUCAACAAUGAUACCAGACUAGUAAACGUCCCUUGGCAGCAUCAGACAUGAGGAUCACCCAUGUGGC	–	–	–	–	apparent Kd (designed as: OFF switch for theophylline, no ligand): 27 nM; apparent Kd (ligand present: theophylline, designed as: OFF switch for theophylline): 29.4 nM
GCGUUGGCCACGGCCGCCACUCAGGUACCGCGCGUAGUGAACUUACAUGAGGAUCACCCAUGUCUGAGGACCGGGUGGCCGCCAC	–	–	–	–	apparent Kd [5]: 37.3 nM; apparent Kd [6]: 46.2 nM
CCUAUCAAACGAGGAUAUGUGCGGACAAGAAACACAGAAGGCGAACCACAUGAGGAUCACCCAUGUACGAAGACAAAGCAAGAA	22.7	14.5	–	–	–
CUUGGAAGACAGAAGGGCAUCCACCCGGGACCAGCAGGAUAUGUCAACGGUAGCCGAAAACAUGAGGAUCACCCAUGUCAGAAG	75.8	30.1	–	–	–
CUCGAGUUUACAGGAUAUUAGGAAAUCGGAUAUUAAGAAGGGUAAAUGUACAUGAGGAUCACCCAUGUUCUCUGCUGCGUCAUA	–	–	15.4	14.5	–
AGGAAACAUGAGGAUCACCCAUGUGAGGAUAUACAAAAGAGCGAAAGAAGAAAUUAAUGUAGAAGGCACGUCAA	–	–	15.1	13.3	–
CACUACAUGAGGAUCACCCAUGUAUACUGACGAGGACCGGUACGGCCGCCACUCGAACCGAAACCGACUUCAUUCUGUGUACCAU	–	–	–	–	apparent Kd [5]: 15.4 nM; apparent Kd [6]: 16.2 nM
UUAGAAUACUAAGGAUAUGAUUAUGGCGCACCGCUGUCCGGUGUACAUGAGGAUCACCCAUGUAAUCAGAAGGUAGACUUGUCC	9.94	8.91	–	–	–
GUUUCGUCAGGAUAUGCUUAAGAAGUCUUCUCACCGGACUUGCAGAAGGGACAUGAGGAUCACCCAUGUGGUAA	–	–	36.5	167	–
UAACCGUGAGGAUAUACAUGAGGAUCACCCAUGUGGUUUUGCUGCGCACAUACUUUAUGUAGAAGGCACAACUG	–	–	50	59.9	–
AACAUGAGGAUCACCCAUGUUAGAAUAACAACGGAAAUAACAGAGGAUAUCGUUAAUUAAUAGCGCGAGAAGGCAGAAUUCAAA	6.86	5.95	–	–	–
